{"source": "ChEMBL document CHEMBL4814004", "about": "“Design and synthesis of quinoline-pyrimidine inspired hybrids as potential plasmodial inhibitors” (Eur J Med Chem, 2021)", "key": {"[1]": {"test_system": "Plasmodium falciparum", "assay": "Antiplasmodial activity against chloroquine-sensitive Plasmodium falciparum NF54 infected in erythrocytes assessed as reduction in parasite growth incubated for 48 hrs by lactate dehydrogenase assay", "assay_type": "functional, organism-based", "conditions": "NF54, Erythrocyte", "outline": "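P. falciparum NF54 cultured in supplemented RPMI-1640 at 37 °C under 5% CO₂/3% O₂/92% N₂. Rings synchronised with 5% D-sorbitol and set to 2% parasitaemia, 2% haematocrit. Serial dilutions added after a 24 h incubation, then a further 48 h incubation. Quinine as positive control. pLDH read-out with tetrazolium-phenazine ethosulphate, 40 min at 37 °C, A620. IC50 from log sigmoid dose-response curves, triplicate.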"}, "[2]": {"assay": "Binding affinity to recombinant Plasmodium falciparum HSP70-1 expressed in Escherichia coli assessed as dissociation rate constant by SPR analysis", "outline": "(§1)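 MP-SPR at 25 °C in PBS-Tween 20 with 20 mM EDTA, pH 7.4. Analyte at 0, 1.25, 2.5, 5 and 10 nM, injected three times. Association 3 min, dissociation 10 min. Double-referenced, global 1:1 Langmuir fit.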"}, "[3]": {"test_system": "HEK293", "assay": "Cytotoxicity against human HEK293 cells incubated for 48 hrs by MTT assay", "assay_type": "cell-based", "conditions": "HEK293, 48 h", "outline": "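HEK-293 monolayers grown in DMEM with 10% FBS and penicillin/streptomycin at 37 °C, 5% CO₂. Cells at 10 000/well exposed 48 h to serial dilutions with final DMSO under 1%. Camptothecin as positive control. MTT (5 mg/ml in PBS pH 7.3) added for 2 h, formazan dissolved in DMSO, read at A540 with 690 nm reference. IC50 from % viability, triplicate.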"}, "[4]": {"assay": "Selectivity index, ratio of IC50 for human HEK293 cells to IC50 for Plasmodium falciparum NF54", "assay_type": "toxicity", "conditions": "read-out: Ratio IC50"}, "[5]": {"assay": "Binding affinity to recombinant Plasmodium falciparum HSP70-z expressed in Escherichia coli assessed as dissociation rate constant by SPR analysis", "outline": "as §1"}, "[6]": {"assay": "Binding affinity to recombinant Plasmodium falciparum HSP70-z expressed in Escherichia coli assessed as steady state affinity by SPR analysis", "outline": "as §1"}, "[7]": {"assay": "Binding affinity to recombinant Plasmodium falciparum HSP70-1 expressed in Escherichia coli assessed as steady state affinity by SPR analysis", "outline": "as §1"}}, "note": "pIC50, pKd: −log10 of the molar value.", "data": [{"smiles": "COc1ccc(C(=O)/C=C/c2ccc(OC)c(OC)c2)c(O)c1", "values": [{"measurement": "pIC50", "setting": "[1]", "result": 5.50}]}, {"smiles": "COc1ccc(/C=C/C(=O)c2ccc(O)cc2)c(O)c1", "values": [{"measurement": "pIC50", "setting": "[1]", "result": 6.23}]}, {"smiles": "COc1ccc(-c2cc(-c3ccc(C)cc3)nc(NCCNc3ccnc4cc(Cl)ccc34)n2)cc1", "values": [{"measurement": "pIC50", "setting": "[1]", "result": 5.37}]}, {"smiles": "COc1ccc(-c2cc(-c3ccc(C)cc3)nc(NCCCNc3ccnc4cc(Cl)ccc34)n2)cc1", "values": [{"measurement": "pIC50", "setting": "[1]", "result": 5.57}]}, {"smiles": "Oc1ccc(-c2cc(-c3ccc(O)cc3)nc(NCCCCNc3ccnc4cc(Cl)ccc34)n2)cc1", "values": [{"measurement": "Dissociation rate constant (koff)", "setting": "[2]", "result": "8.81 10^-2/s"}, {"measurement": "pIC50", "setting": "[3]", "result": 5.50}, {"measurement": "selectivity ratio", "setting": "[4]", "result": 9.79}, {"measurement": "Dissociation rate constant (koff)", "setting": "[5]", "result": "1.2 10^-1/s"}, {"measurement": "pKd", "setting": "[6]", "result": 8.35}, {"measurement": "pKd", "setting": "[7]", "result": 7.94}, {"measurement": "pIC50", "setting": "[1]", "result": 6.49}]}, {"smiles": "Cc1ccc(-c2cc(-c3ccc(Cl)cc3)nc(NCCCCNc3ccnc4cc(Cl)ccc34)n2)cc1", "values": [{"measurement": "pIC50", "setting": "[1]", "result": 5.02}]}, {"smiles": "COc1ccc(-c2cc(-c3ccc(OC)c(OC)c3)nc(N3CCN(c4ccnc5cc(Cl)ccc45)CC3)n2)cc1", "values": [{"measurement": "pIC50", "setting": "[1]", "result": 4.75}]}, {"smiles": "COc1ccc(-c2cc(-c3ccc(OC)cc3)nc(NCCCCNc3ccnc4cc(Cl)ccc34)n2)cc1", "values": [{"measurement": "pIC50", "setting": "[1]", "result": 4.08}]}, {"smiles": "COc1ccc(-c2cc(-c3ccc(C)cc3)nc(N3CCN(c4ccnc5cc(Cl)ccc45)CC3)n2)cc1", "values": [{"measurement": "pIC50", "setting": "[1]", "result": 5.58}]}, {"smiles": "COc1ccc(-c2cc(-c3ccc(OC)c(OC)c3)nc(N3CCN(c4ccnc5cc(Cl)ccc45)CC3)n2)cc1OC", "values": [{"measurement": "Dissociation rate constant (koff)", "setting": "[2]", "result": "7 10^-2/s"}, {"measurement": "Dissociation rate constant (koff)", "setting": "[5]", "result": "7.48 10^-2/s"}, {"measurement": "pKd", "setting": "[6]", "result": 5.69}, {"measurement": "pKd", "setting": "[7]", "result": 7.58}, {"measurement": "pIC50", "setting": "[1]", "result": 5.21}]}, {"smiles": "Cc1ccc(-c2cc(-c3ccc(Cl)cc3)nc(N3CCN(c4ccnc5cc(Cl)ccc45)CC3)n2)cc1", "values": [{"measurement": "pIC50", "setting": "[1]", "result": 4.88}]}, {"smiles": "Clc1ccc2c(N3CCN(c4nc(-c5ccccc5)cc(-c5ccccc5)n4)CC3)ccnc2c1", "values": [{"measurement": "pIC50", "setting": "[1]", "result": 5.12}]}, {"smiles": "Oc1ccc(-c2cc(-c3ccc(O)c(O)c3)nc(NCCCCNc3ccnc4cc(Cl)ccc34)n2)cc1", "values": [{"measurement": "Dissociation rate constant (koff)", "setting": "[2]", "result": "7.84 10^-2/s"}, {"measurement": "Dissociation rate constant (koff)", "setting": "[5]", "result": "9.06 10^-2/s"}, {"measurement": "pKd", "setting": "[6]", "result": 5.32}, {"measurement": "pKd", "setting": "[7]", "result": 6.55}, {"measurement": "pIC50", "setting": "[1]", "result": 5.79}]}, {"smiles": "COc1ccc(-c2cc(-c3ccc(OC)c(OC)c3)nc(NCCCCNc3ccnc4cc(Cl)ccc34)n2)cc1", "values": [{"measurement": "pIC50", "setting": "[1]", "result": 5.58}]}, {"smiles": "Oc1ccc(-c2cc(-c3ccc(O)c(O)c3)nc(N3CCN(c4ccnc5cc(Cl)ccc45)CC3)n2)cc1", "values": [{"measurement": "pIC50", "setting": "[1]", "result": 5.58}]}, {"smiles": "COc1ccc(-c2cc(-c3ccc(OC)cc3)nc(N3CCN(c4ccnc5cc(Cl)ccc45)CC3)n2)cc1", "values": [{"measurement": "Dissociation rate constant (koff)", "setting": "[2]", "result": "1.32 10^-2/s"}, {"measurement": "Dissociation rate constant (koff)", "setting": "[5]", "result": "8.24 10^-2/s"}, {"measurement": "pKd", "setting": "[6]", "result": 4.86}, {"measurement": "pKd", "setting": "[7]", "result": 8.66}, {"measurement": "pIC50", "setting": "[1]", "result": 5.11}]}, {"smiles": "CC[C@@]1(O)C(=O)OCc2c1cc1n(c2=O)Cc2cc3ccccc3nc2-1", "note": "[CAMPTOTHECIN]", "values": [{"measurement": "selectivity ratio", "setting": "[4]", "result": 0.01}]}, {"smiles": "CCN(CC)CCCC(C)Nc1ccnc2cc(Cl)ccc12", "note": "(centres undefined) [CHLOROQUINE]", "values": [{"measurement": "pIC50", "setting": "[3]", "result": 3.99}]}, {"smiles": "C=C[C@H]1CN2CC[C@H]1C[C@H]2[C@H](O)c1ccnc2ccc(OC)cc12", "note": "[QUININE]", "values": [{"measurement": "pIC50", "setting": "[3]", "result": 3.87}, {"measurement": "selectivity ratio", "setting": "[4]", "result": 1240}, {"measurement": "pIC50", "setting": "[1]", "result": 6.97}]}]}
